Measured values reported in ChEMBL document CHEMBL2086318, “Synthesis and in vitro antimycobacterial activity of 2-methoxybenzanilides and their thioxo analogues” (Eur J Med Chem, 2012).
Values after ≈ are worked out from the molar mass of the structure shown.

Columns and labels:
Assay type in all cases: functional
[1] = test system: Mycobacterium tuberculosis; assay: Antimycobacterial activity against Mycobacterium tuberculosis My 331/88 after 14 days by micromethod; conditions: My 331/88, 336 h
Procedure, shortened: (§1)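 MIC by micromethod at 37 °C, read after 14 and 21 days. Inocula were M. tuberculosis My 331/88 at 10^-3 dilution and M. avium My 330/88 at 10^-5 dilution. Compounds added in DMSO across 1000, 500, 250, 125, 62.5, 32, 16, 8, 4, 2, 1 and 0.5; isoniazid standard in sterile water. MIC taken as the lowest concentration inhibiting growth.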

[2] = test system: Mycobacterium tuberculosis; assay: Antimycobacterial activity against Mycobacterium tuberculosis My 331/88 after 21 days by micromethod; conditions: My 331/88, 504 h; procedure, shortened: as §1
Mycobacterium avium [3] = assay: Antimycobacterial activity against Mycobacterium avium My 330/88 after 14 days by micromethod; conditions: My 330/88, 336 h
Mycobacterium avium [4] = assay: Antimycobacterial activity against Mycobacterium avium My 330/88 after 21 days by micromethod; conditions: My 330/88, 504 h
Mycobacterium kansasii [5] = assay: Antimycobacterial activity against Mycobacterium kansasii My 235/80 after 7 days by micromethod; conditions: My 235/80, 168 h
Mycobacterium kansasii [6] = assay: Antimycobacterial activity against Mycobacterium kansasii My 235/80 after 14 days by micromethod; conditions: My 235/80, 336 h
Mycobacterium kansasii [7] = assay: Antimycobacterial activity against Mycobacterium kansasii My 235/80 after 21 days by micromethod; conditions: My 235/80, 504 h
Mycobacterium kansasii [8] = assay: Antimycobacterial activity against Mycobacterium kansasii My 6509/96 clinical isolate after 7 days by micromethod; conditions: My 6509/96, 168 h
Mycobacterium kansasii [9] = assay: Antimycobacterial activity against Mycobacterium kansasii My 6509/96 clinical isolate after 14 days by micromethod; conditions: My 6509/96, 336 h
Mycobacterium kansasii [10] = assay: Antimycobacterial activity against Mycobacterium kansasii My 6509/96 clinical isolate after 21 days by micromethod; conditions: My 6509/96, 504 h

SMILES	MIC [1]	MIC [2]	MIC (Mycobacterium avium [3])	MIC (Mycobacterium avium [4])	MIC (Mycobacterium kansasii [5])	MIC (Mycobacterium kansasii [6])	MIC (Mycobacterium kansasii [7])	MIC (Mycobacterium kansasii [8])	MIC (Mycobacterium kansasii [9])	MIC (Mycobacterium kansasii [10])
COc1ccc(Cl)cc1C(=S)Nc1cccc(C(F)(F)F)c1	16 µM (≈ 5.53 µg/mL)	16 µM (≈ 5.53 µg/mL)	32 µM (≈ 11.1 µg/mL)	32 µM (≈ 11.1 µg/mL)	8 µM (≈ 2.77 µg/mL)	16 µM (≈ 5.53 µg/mL)	16 µM (≈ 5.53 µg/mL)	8 µM (≈ 2.77 µg/mL)	16 µM (≈ 5.53 µg/mL)	16 µM (≈ 5.53 µg/mL)
COc1ccc(Cl)cc1C(=S)Nc1cccc([N+](=O)[O-])c1	250 µM (≈ 80.7 µg/mL)	250 µM (≈ 80.7 µg/mL)	250 µM (≈ 80.7 µg/mL)	250 µM (≈ 80.7 µg/mL)	62.5 µM (≈ 20.2 µg/mL)	250 µM (≈ 80.7 µg/mL)	250 µM (≈ 80.7 µg/mL)	62.5 µM (≈ 20.2 µg/mL)	250 µM (≈ 80.7 µg/mL)	250 µM (≈ 80.7 µg/mL)
COc1cc(Cl)ccc1C(=O)Nc1ccc(C(F)(F)F)cc1	125 µM (≈ 41.2 µg/mL)	125 µM (≈ 41.2 µg/mL)	62.5 µM (≈ 20.6 µg/mL)	125 µM (≈ 41.2 µg/mL)	125 µM (≈ 41.2 µg/mL)	125 µM (≈ 41.2 µg/mL)	125 µM (≈ 41.2 µg/mL)	32 µM (≈ 10.6 µg/mL)	125 µM (≈ 41.2 µg/mL)	125 µM (≈ 41.2 µg/mL)
COc1cc(Cl)ccc1C(=S)Nc1ccc(C(F)(F)F)cc1	8 µM (≈ 2.77 µg/mL)	16 µM (≈ 5.53 µg/mL)	32 µM (≈ 11.1 µg/mL)	32 µM (≈ 11.1 µg/mL)	16 µM (≈ 5.53 µg/mL)	32 µM (≈ 11.1 µg/mL)	62.5 µM (≈ 21.6 µg/mL)	8 µM (≈ 2.77 µg/mL)	32 µM (≈ 11.1 µg/mL)	32 µM (≈ 11.1 µg/mL)
O=C(Nc1ccc(Cl)c(Cl)c1)c1cc(Cl)ccc1O	4 µM (≈ 1.27 µg/mL)	8 µM (≈ 2.53 µg/mL)	16 µM (≈ 5.07 µg/mL)	16 µM (≈ 5.07 µg/mL)		4 µM (≈ 1.27 µg/mL)	4 µM (≈ 1.27 µg/mL)			
COc1ccc(Cl)cc1C(=O)Nc1ccc(C(F)(F)F)cc1	250 µM (≈ 82.4 µg/mL)	250 µM (≈ 82.4 µg/mL)	250 µM (≈ 82.4 µg/mL)	250 µM (≈ 82.4 µg/mL)	125 µM (≈ 41.2 µg/mL)	500 µM (≈ 165 µg/mL)	500 µM (≈ 165 µg/mL)	62.5 µM (≈ 20.6 µg/mL)	250 µM (≈ 82.4 µg/mL)	250 µM (≈ 82.4 µg/mL)
O=C(Nc1cccc(Cl)c1)c1cc(Cl)ccc1O	4 µM (≈ 1.13 µg/mL)	8 µM (≈ 2.26 µg/mL)	8 µM (≈ 2.26 µg/mL)	16 µM (≈ 4.51 µg/mL)		4 µM (≈ 1.13 µg/mL)	8 µM (≈ 2.26 µg/mL)			
O=C(Nc1ccc(Br)cc1)c1ccc(Cl)cc1O	4 µM (≈ 1.31 µg/mL)	4 µM (≈ 1.31 µg/mL)	16 µM (≈ 5.23 µg/mL)	16 µM (≈ 5.23 µg/mL)		4 µM (≈ 1.31 µg/mL)	4 µM (≈ 1.31 µg/mL)			
O=C(Nc1ccc([N+](=O)[O-])cc1)c1cc(Cl)ccc1O	4 µM (≈ 1.17 µg/mL)	8 µM (≈ 2.34 µg/mL)	8 µM (≈ 2.34 µg/mL)	8 µM (≈ 2.34 µg/mL)		4 µM (≈ 1.17 µg/mL)	4 µM (≈ 1.17 µg/mL)			
O=C(Nc1ccc(C(F)(F)F)cc1)c1cc(Cl)ccc1O	2 µM (≈ 0.631 µg/mL)	2 µM (≈ 0.631 µg/mL)	8 µM (≈ 2.53 µg/mL)	8 µM (≈ 2.53 µg/mL)		1 µM (≈ 0.316 µg/mL)	1 µM (≈ 0.316 µg/mL)			
O=C(Nc1cccc([N+](=O)[O-])c1)c1cc(Cl)ccc1O	8 µM (≈ 2.34 µg/mL)	8 µM (≈ 2.34 µg/mL)	16 µM (≈ 4.68 µg/mL)	16 µM (≈ 4.68 µg/mL)		8 µM (≈ 2.34 µg/mL)	8 µM (≈ 2.34 µg/mL)			
O=C(Nc1cccc(Cl)c1)c1ccc(Cl)cc1O	4 µM (≈ 1.13 µg/mL)	4 µM (≈ 1.13 µg/mL)	16 µM (≈ 4.51 µg/mL)	16 µM (≈ 4.51 µg/mL)		4 µM (≈ 1.13 µg/mL)	8 µM (≈ 2.26 µg/mL)			
O=C(Nc1ccc(Cl)cc1)c1ccc(Cl)cc1O	4 µM (≈ 1.13 µg/mL)	4 µM (≈ 1.13 µg/mL)	8 µM (≈ 2.26 µg/mL)	8 µM (≈ 2.26 µg/mL)		4 µM (≈ 1.13 µg/mL)	8 µM (≈ 2.26 µg/mL)			
O=C(Nc1ccc(Cl)c(Cl)c1)c1ccc(Cl)cc1O	4 µM (≈ 1.27 µg/mL)	4 µM (≈ 1.27 µg/mL)	16 µM (≈ 5.07 µg/mL)	16 µM (≈ 5.07 µg/mL)		8 µM (≈ 2.53 µg/mL)	8 µM (≈ 2.53 µg/mL)			
O=C(Nc1cccc([N+](=O)[O-])c1)c1ccc(Cl)cc1O	8 µM (≈ 2.34 µg/mL)	8 µM (≈ 2.34 µg/mL)	16 µM (≈ 4.68 µg/mL)	16 µM (≈ 4.68 µg/mL)		16 µM (≈ 4.68 µg/mL)	16 µM (≈ 4.68 µg/mL)			
O=C(Nc1ccc(C(F)(F)F)cc1)c1ccc(Cl)cc1O	4 µM (≈ 1.26 µg/mL)	4 µM (≈ 1.26 µg/mL)	8 µM (≈ 2.53 µg/mL)	8 µM (≈ 2.53 µg/mL)		4 µM (≈ 1.26 µg/mL)	4 µM (≈ 1.26 µg/mL)			
O=C(Nc1ccc(Cl)cc1)c1cc(Cl)ccc1O	4 µM (≈ 1.13 µg/mL)	4 µM (≈ 1.13 µg/mL)	8 µM (≈ 2.26 µg/mL)	8 µM (≈ 2.26 µg/mL)		8 µM (≈ 2.26 µg/mL)	8 µM (≈ 2.26 µg/mL)			
O=C(Nc1ccc(Br)cc1)c1cc(Cl)ccc1O	8 µM (≈ 2.61 µg/mL)	16 µM (≈ 5.23 µg/mL)	8 µM (≈ 2.61 µg/mL)	8 µM (≈ 2.61 µg/mL)		4 µM (≈ 1.31 µg/mL)	4 µM (≈ 1.31 µg/mL)			
